From the RNAGym collection of RNA variant scans (doi:10.1126/science.aae0568)
Fewer inactive variants are shown than the library holds.

B1: tRNA (parent)
chain: GUUCCGUUGGCGUAAUGGUAACGCGUCUCCCUCCUAAGGAGAAGACUGCGGGUUCGAGUCCCGUACGGAACG

Variants of: B1
Experiment: yeast fitness relative to wild type (ratio to wild type); higher = fitter; tRNA-Arg(CCU), competitive growth, 37 C, YPD
In short: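 A pool of Saccharomyces cerevisiae strains, each with a tRNA-Arg(CCU) gene variant at the native genomic locus, was competed in YPD at 37°C for 24 hours across six parallel replicates. The variants had been chemically synthesised at a 3% per-site mutation rate over 69 sites, and gene amplicons before and after competition were read by 100-nucleotide paired-end sequencing. Darwinian fitness relative to wild type rested on changes in genotype frequencies. Genotypes required ≥ 100 starting reads, and estimates < 0.5 were set to 0.5.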

**Q.** With C11U G48C as the variant, how does the yeast fitness read?
**A.** Its yeast fitness is 0.882.

**Q.** For C11U G48U, which yeast fitness is on record?
**A.** Its yeast fitness is 0.853.

**Q.** With C11U G50A as the variant, how does the yeast fitness read?
**A.** The yeast fitness was 0.81.

**Q.** With C11U G50A A69C as the variant, how does the yeast fitness read?
**A.** Its yeast fitness is 0.522.

**Q.** With C11U G50A A70U as the variant, how does the yeast fitness read?
**A.** Its yeast fitness is 0.702.

**Q.** For C11U G50A C66A, which yeast fitness is on record?
**A.** Its yeast fitness is at most 0.5.

**Q.** With C11U G50A G56A as the variant, how does the yeast fitness read?
**A.** The yeast fitness was 0.781.

**Q.** With C11U G50A G63A A65U as the variant, how does the yeast fitness read?
**A.** Its yeast fitness is at most 0.5.

**Q.** Which yeast fitness does the source give for C11U G50C C61U here?
**A.** The yeast fitness was 0.581.

**Q.** With C11U G51C as the variant, how does the yeast fitness read?
**A.** Its yeast fitness is 0.718.

**Q.** With C11U G51C U59G as the variant, how does the yeast fitness read?
**A.** The yeast fitness was 0.534.

**Q.** Which yeast fitness does the source give for C11U G52A here?
**A.** The yeast fitness was 0.827.

**Q.** For C11U G52C, which yeast fitness is on record?
**A.** Its yeast fitness is 0.707.

**Q.** For C11U G56A, which yeast fitness is on record?
**A.** The yeast fitness was 0.901.

**Q.** With C11U G56A G67U as the variant, how does the yeast fitness read?
**A.** Its yeast fitness is 0.526.

**Q.** With C11U G58C as the variant, how does the yeast fitness read?
**A.** Its yeast fitness is 0.925.

**Q.** For C11U G67A, which yeast fitness is on record?
**A.** Its yeast fitness is 0.816.

**Q.** For C11U G67A A69U, which yeast fitness is on record?
**A.** Its yeast fitness is 0.652.

**Q.** Which yeast fitness does the source give for C11U G67U here?
**A.** The yeast fitness was 0.846.

**Q.** With C11U G68A as the variant, how does the yeast fitness read?
**A.** Its yeast fitness is 0.878.

**Q.** With C11U U13A A40C U64C as the variant, how does the yeast fitness read?
**A.** Its yeast fitness is at most 0.5.

**Q.** For C11U U13A A57U U64G A65G, which yeast fitness is on record?
**A.** Its yeast fitness is at most 0.5.

**Q.** With C11U U13A C22G C24A C46G C55U as the variant, how does the yeast fitness read?
**A.** The yeast fitness was at most 0.5.

**Q.** Which yeast fitness does the source give for C11U U13A C46G C62G here?
**A.** The yeast fitness was at most 0.5.

**Q.** For C11U U13A G25A U28A C31A A43C C60G C61G C62U, which yeast fitness is on record?
**A.** The yeast fitness was 0.581.

**Q.** For C11U U13A G48A, which yeast fitness is on record?
**A.** Its yeast fitness is 0.59.

**Q.** For C11U U13A U16A U54A, which yeast fitness is on record?
**A.** The yeast fitness was 0.711.

**Q.** With C11U U13C A15G C46A as the variant, how does the yeast fitness read?
**A.** Its yeast fitness is 0.631.

**Q.** For C11U U13C A43C, which yeast fitness is on record?
**A.** The yeast fitness was 0.682.

**Q.** Which yeast fitness does the source give for C11U U13C C24A U47A here?
**A.** Its yeast fitness is at most 0.5.

**Q.** For C11U U13C C29U A37C C46A, which yeast fitness is on record?
**A.** The yeast fitness was at most 0.5.

**Q.** For C11U U13C C29U A37C U54A C62U G68A, which yeast fitness is on record?
**A.** The yeast fitness was at most 0.5.

**Q.** With C11U U13C U28C A42U C55A G56A as the variant, how does the yeast fitness read?
**A.** The yeast fitness was at most 0.5.

**Q.** For C11U U13G U19A C22G G25A A69U, which yeast fitness is on record?
**A.** Its yeast fitness is at most 0.5.

**Q.** With C11U U16A as the variant, how does the yeast fitness read?
**A.** Its yeast fitness is 0.819.

**Q.** Which yeast fitness does the source give for C11U U16A C22A C24G A45U U47A here?
**A.** Its yeast fitness is at most 0.5.

**Q.** Which yeast fitness does the source give for C11U U16A C55A here?
**A.** Its yeast fitness is at most 0.5.

**Q.** For C11U U16A U64A, which yeast fitness is on record?
**A.** Its yeast fitness is 0.514.

**Q.** With C11U U16C C33A U53C C66G G67U as the variant, how does the yeast fitness read?
**A.** The yeast fitness was at most 0.5.

**Q.** For C11U U16C G25A, which yeast fitness is on record?
**A.** Its yeast fitness is 0.9.

**Q.** For C11U U16C U19C, which yeast fitness is on record?
**A.** Its yeast fitness is 0.929.

**Q.** For C11U U16C U19C C62U A70G, which yeast fitness is on record?
**A.** The yeast fitness was 0.524.

**Q.** With C11U U16C U26C A45C C46U as the variant, how does the yeast fitness read?
**A.** The yeast fitness was at most 0.5.

**Q.** Which yeast fitness does the source give for C11U U16C U28C A43C here?
**A.** Its yeast fitness is at most 0.5.

**Q.** For C11U U19A, which yeast fitness is on record?
**A.** Its yeast fitness is 0.992.

**Q.** Which yeast fitness does the source give for C11U U19A A37C A40C G63A here?
**A.** The yeast fitness was at most 0.5.

**Q.** Which yeast fitness does the source give for C11U U19A A42G U59A C60U here?
**A.** Its yeast fitness is at most 0.5.

**Q.** Which yeast fitness does the source give for C11U U19A A43U A65U here?
**A.** Its yeast fitness is 0.53.

**Q.** Which yeast fitness does the source give for C11U U19A G41A C60G A65G here?
**A.** Its yeast fitness is at most 0.5.

**Q.** Which yeast fitness does the source give for C11U U19A G63C here?
**A.** Its yeast fitness is 0.53.

**Q.** With C11U U19A U32A A37U as the variant, how does the yeast fitness read?
**A.** Its yeast fitness is at most 0.5.

**Q.** With C11U U19C A20U A42C A65C A69U as the variant, how does the yeast fitness read?
**A.** The yeast fitness was at most 0.5.

**Q.** With C11U U19C C22G G25C C33U G39C C62G as the variant, how does the yeast fitness read?
**A.** Its yeast fitness is at most 0.5.

**Q.** With C11U U19C G67C as the variant, how does the yeast fitness read?
**A.** The yeast fitness was 0.566.

**Q.** Which yeast fitness does the source give for C11U U19C U59C C61A here?
**A.** Its yeast fitness is at most 0.5.

**Q.** Which yeast fitness does the source give for C11U U19G A20U here?
**A.** Its yeast fitness is 0.764.

**Q.** Which yeast fitness does the source give for C11U U19G A65C here?
**A.** Its yeast fitness is 0.696.

**Q.** For C11U U19G A69U, which yeast fitness is on record?
**A.** Its yeast fitness is 0.782.

**Q.** Which yeast fitness does the source give for C11U U19G C27U C29G here?
**A.** The yeast fitness was at most 0.5.

**Q.** For C11U U26A A36U, which yeast fitness is on record?
**A.** Its yeast fitness is at most 0.5.

**Q.** Which yeast fitness does the source give for C11U U26A A36U A65U here?
**A.** The yeast fitness was at most 0.5.

**Q.** With C11U U26A A43U A65C A70G as the variant, how does the yeast fitness read?
**A.** Its yeast fitness is at most 0.5.

**Q.** For C11U U26A C34G G68C, which yeast fitness is on record?
**A.** The yeast fitness was at most 0.5.

**Q.** For C11U U26A C60A, which yeast fitness is on record?
**A.** Its yeast fitness is at most 0.5.

**Q.** Which yeast fitness does the source give for C11U U26C U47A here?
**A.** The yeast fitness was 0.555.

**Q.** Which yeast fitness does the source give for C11U U26C U47A G50A here?
**A.** The yeast fitness was at most 0.5.

**Q.** Which yeast fitness does the source give for C11U U26C U47A G50A A70C here?
**A.** The yeast fitness was at most 0.5.

**Q.** With C11U U26C U47C as the variant, how does the yeast fitness read?
**A.** Its yeast fitness is 0.799.

**Q.** Which yeast fitness does the source give for C11U U26G C30A A43C U53C C66U A70C here?
**A.** Its yeast fitness is at most 0.5.

**Q.** For C11U U26G G67C, which yeast fitness is on record?
**A.** The yeast fitness was at most 0.5.

**Q.** For C11U U26G U32A A43C U53C A70U, which yeast fitness is on record?
**A.** Its yeast fitness is at most 0.5.

**Q.** For C11U U28A, which yeast fitness is on record?
**A.** Its yeast fitness is 0.682.

**Q.** With C11U U28A A69C as the variant, how does the yeast fitness read?
**A.** Its yeast fitness is 0.58.

**Q.** Which yeast fitness does the source give for C11U U28A C62G here?
**A.** The yeast fitness was at most 0.5.

**Q.** For C11U U28C A45U, which yeast fitness is on record?
**A.** The yeast fitness was 0.742.

**Q.** With C11U U28C C29G A57G as the variant, how does the yeast fitness read?
**A.** Its yeast fitness is at most 0.5.

**Q.** Which yeast fitness does the source give for C11U U28C C29G C60A here?
**A.** The yeast fitness was at most 0.5.

**Q.** With C11U U28C G44C as the variant, how does the yeast fitness read?
**A.** Its yeast fitness is 0.557.

**Q.** For C11U U28C G44C A69C A70C, which yeast fitness is on record?
**A.** The yeast fitness was at most 0.5.

**Q.** Which yeast fitness does the source give for C11U U28C G44C U64C here?
**A.** Its yeast fitness is at most 0.5.

**Q.** With C11U U32A C34U as the variant, how does the yeast fitness read?
**A.** Its yeast fitness is at most 0.5.

**Q.** With C11U U32C C33U C62U A65G as the variant, how does the yeast fitness read?
**A.** The yeast fitness was at most 0.5.

**Q.** Which yeast fitness does the source give for C11U U32G C62A here?
**A.** Its yeast fitness is 0.618.

**Q.** With C11U U32G U53A C55U C61U as the variant, how does the yeast fitness read?
**A.** The yeast fitness was at most 0.5.
